Columns and labels:
[1] = Induction of HNO release per mol of compound in 0.6 mL MeOH and 0.2 mL of 1 M NaOH after 2 hr by gas chromatographic analysis; format: physicochemical
Outline: (§1)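 HNO measured indirectly as N2O under anaerobic conditions: compound at 50 mM in 0.6 mL MeOH plus 0.2 mL 1 M NaOH; headspace (0.25 mL) injected at 2 and 24 h onto GC with thermal conductivity detector and Porapak Q column. % based on 2 mol HNO per mol N2O; mean of three experiments.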

[2] = Induction of HNO release per mol of compound in 0.6 mL MeOH and 0.2 mL of 1 M NaOH after 24 hr by gas chromatographic analysis; format: physicochemical; outline: as §1
[3] = Induction of HNO release per mol of compound in 0.6 mL MeOH, 0.2 mL of 1 M NaOH and 100 mM glutathione after 2 hr by gas chromatographic analysis; format: physicochemical
Outline: (§2)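 Compound 50 mM in MeOH-based solvent containing 100 mM glutathione and 250 mM NaOH (25 mM NaOH for some compounds); headspace N2O sampled at 2 and 24 h by GC with thermal conductivity detection. % HNO from 2 mol HNO per mol N2O; mean of three.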

[4] = Induction of HNO release per mol of compound in 0.6 mL MeOH, 0.2 mL of 1 M NaOH and 100 mM glutathione after 24 hr by gas chromatographic analysis; format: physicochemical; outline: as §2
[5] = biological target: T1, Prostaglandin G/H synthase 1 (Ovis aries, UniProt P05979); assay: Inhibition of ovine COX-1
T1 sequence (P05979 whole entry): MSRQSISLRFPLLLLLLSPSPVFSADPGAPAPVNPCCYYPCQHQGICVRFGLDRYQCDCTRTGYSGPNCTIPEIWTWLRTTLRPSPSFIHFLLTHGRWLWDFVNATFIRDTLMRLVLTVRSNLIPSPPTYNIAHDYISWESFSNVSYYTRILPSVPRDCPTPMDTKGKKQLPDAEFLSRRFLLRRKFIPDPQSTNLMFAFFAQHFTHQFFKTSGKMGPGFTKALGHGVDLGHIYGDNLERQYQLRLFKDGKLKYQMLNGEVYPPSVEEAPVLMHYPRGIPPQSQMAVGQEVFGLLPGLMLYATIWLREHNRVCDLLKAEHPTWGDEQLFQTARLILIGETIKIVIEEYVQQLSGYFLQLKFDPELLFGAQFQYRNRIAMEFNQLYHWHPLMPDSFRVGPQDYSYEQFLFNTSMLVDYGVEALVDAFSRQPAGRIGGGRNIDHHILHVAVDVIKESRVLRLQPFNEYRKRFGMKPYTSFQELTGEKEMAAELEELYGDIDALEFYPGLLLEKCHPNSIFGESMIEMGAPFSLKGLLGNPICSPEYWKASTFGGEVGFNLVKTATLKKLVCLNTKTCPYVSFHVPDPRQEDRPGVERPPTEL

Rattus norvegicus [6] = assay: Antiinflammatory activity in Sprague-Dawley rat assessed as inhibition of carrageenam-induced paw edema at 327 umol/kg, po administered 1 hr before carrageenan challenge measured after 3 hrs by Plethysmometer; format: functional
Outline: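 Male Sprague-Dawley rats (160-180 g), three per group. Test agent was suspended in water with 1% methylcellulose and given orally 1 h before 0.05 mL 1% carrageenan in 0.9% NaCl was injected subcutaneously under the plantar skin of the right hind paw. Controls received vehicle only. Paw volume was measured at 0 and 3 h by plethysmometer. Result is % inhibition of inflammation, n = 3, with SEM.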

[7] = Chemical stability of the compound in phosphate buffered saline of pH 7.4 assessed as NO release at 50 uM after 1.5 hr by Griess assay; settings: buffer, pH 7.4, 1.5 h
[8] = Induction of HNO release per mol of compound in 0.6 mL MeOH and 0.2 mL of 700 mM Tris buffer solution after 2 hr by gas chromatographic analysis
[9] = Induction of HNO release per mol of compound in 0.6 mL MeOH and 0.2 mL of 700 mM Tris buffer solution after 24 hr by gas chromatographic analysis
[10] = Chemical stability of the compound in phosphate buffered containg rat serum of pH 7.4 assessed as NO release at 50 uM after 1.5 hr by Griess assay; settings: pH 7.4, 1.5 h
Rattus norvegicus [11] = assay: Antiinflammatory activity in po dosed Sprague-Dawley rat assessed as inhibition of carrageenam-induced paw edema administered 1 hr before carrageenan challenge measured after 3 hrs by Plethysmometer; format: functional; settings: read-out: ID50 (the source's name)
Outline: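 Male Sprague-Dawley rats (160-180 g), three per group; compounds suspended in water with 1% methyl cellulose given orally at no fewer than three doses (2.8-112 mg/kg range) 1 h before subplantar injection of 0.05 mL 1% carrageenan in 0.9% NaCl into right hind paw. Vehicle-only controls. Paw volume measured by plethysmometer at 0 and 3 h; ID50 from dose-response curve.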

Rattus norvegicus [12] = assay: Ulcerogenic activity in 12 fasting Sprague-Dawley rat assessed as ulcer index at 80 umol/kg, po measured after 6 hrs by magnifier lenses; format: toxicity, organism-based; settings: in vivo
Outline: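 Rats fasted (water allowed) 12 h, then given 80 μmol/kg orally suspended in 1.7 mL 1% methylcellulose; vehicle controls. After 6 h, CO2 euthanasia; stomachs opened along greater curvature, rinsed, ulcers counted and measured with magnifier lenses. UI = summed ulcer length (mm) per stomach averaged over n = 3 per group.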

Rattus norvegicus [13] = assay: Antiinflammatory activity in Sprague-Dawley rat assessed as inhibition of carrageenam-induced paw edema at 100 mg/kg, po administered 1 hr before carrageenan challenge measured after 3 hrs by Plethysmometer; format: functional
Outline: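 Male Sprague-Dawley rats (160-180 g), three per group, received the test compound orally as a suspension in water with 1% methyl cellulose. One hour later, 0.05 mL of 1% carrageenan in 0.9% NaCl was injected subcutaneously into the right hind paw plantar skin. Controls received vehicle alone. Paw volume was read at 0 and 3 h, and % inhibition was reported with SEM (n = 3).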

| Compound | Activity [1] [%] | Activity [2] [%] | Activity [3] [%] | Activity [4] [%] | IC50 [5] [µM] | inhibition in vivo at 327 µmol/kg (Rattus norvegicus [6]) [%] | Activity [7] [%] | Activity [8] [%] | Activity [9] [%] | Activity [10] [%] | ED50 (Rattus norvegicus [11]) [µmol/kg] | UI (Rattus norvegicus [12]) | inhibition in vivo at 100 mg/kg (Rattus norvegicus [13]) [%] |
| --- | --- | --- | --- | --- | --- | --- | --- | --- | --- | --- | --- | --- | --- |
| CONS(=O)(=O)CCOC(=O)C(C)c1ccc(CC(C)C)cc1 (configuration not stated) | 0 | 0 | 0 | 0 | 14.6 | 78.9 | 4.3 | 0 | 0 | 0.9 |  |  |  |
| COc1ccc2cc([C@H](C)C(=O)O)ccc2c1 [NAPROXEN] |  |  |  |  |  |  |  |  |  |  | 29.7 |  |  |
| CCS(=O)(=O)NO [ETHANESULFONYLHYDROXAMIC ACID] | 24 | 7 | 0 | 0 | > 100 |  | 54.5 | 0 | 0 | 1.4 |  |  |  |
| COc1ccc2cc([C@H](C)C(=O)OCCS(=O)(=O)NO)ccc2c1 | 24 | 23 | 2 | 4 | 4.5 |  | 52.9 | 0 | 0 | 1.3 | 11.8 |  |  |
| COc1ccc2c(c1)c(CC(=O)OCCS(=O)(=O)NO)c(C)n2C(=O)c1ccc(Cl)cc1 | 20 | 1 | 1 | 1 | 77.7 |  | 44.5 | 0 | 0 | 3.2 | 19.1 | 0 |  |
| COc1ccc2c(c1)c(CC(=O)O)c(C)n2C(=O)c1ccc(Cl)cc1 [INDOMETHACIN] |  |  |  |  |  |  |  |  |  |  |  | 64.5 |  |
| O=C(Cc1ccccc1)OCCS(=O)(=O)NO | 23 | 21 | 0 | 7 | > 100 |  | 54.3 | 0 | 0 | 4.8 |  |  | 12.4 |
| CC(C)Cc1ccc(C(C)C(=O)OCCS(=O)(=O)NO)cc1 (configuration not stated) | 25 | 24 | 0 | 7 | 1.1 | 79.5 | 46.3 | 0 | 0 | 2.1 |  |  |  |
